# “Also recorded” adds a separate entry of the source.
# Assays:
# [1] = tested on: T. gondii RH strain with T222P substitution in the cyt b Qi site; assay: T. gondii T222P strain proliferation assay; format: cell-based, Toxoplasma gondii
# Procedure, shortened: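 Compounds were DMSO-diluted (≤0.5% final) over human foreskin fibroblast monolayers. Wild-type or Thr222Pro RH tachyzoites (4000/well) expressing gfp and β-galactosidase were added; the mutant came from chemical mutagenesis plus selection. After 72 h at 37°C, 5% CO2, cells were lysed and chlorophenol red β-galactopyranoside added for 4 h, read spectrophotometrically. Each run ≥3 times in quadruplicate. Resistance is the T222P/wild-type EC50 ratio.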
# human cyt bc1 = conditions: cited from earlier work
# S. cerevisiae cyt bc1 = conditions: cited from earlier work
# [2] = tested on: RH strain of T. gondii expressing β-galactosidase (wild type cyt b); assay: 72h T. gondii tachyzoite proliferation assay; format: cell-based; conditions: Toxoplasma gondii, read-out: T. gondii EC50
# Dd2 P. falciparum strain = assay: 72h P. falciparum blood stage proliferation assay; format: cell-based; conditions: Plasmodium falciparum, DD2, 72 h, read-out: Dd2 EC50 (P. falciparum)
# Procedure, shortened: (§1)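 Dd2 or I22L clone (I22L selected from Dd2 under quinolone pressure) blood stages in 2-fold dilution series, in triplicate. Final hematocrit 2% (v/v), starting parasitemia 0.2%. Incubated 72 h at 37°C under 5% CO2/5% O2/90% N2. SYBR Green I dye-detergent added for 1 h at room temperature in the dark, then fluorescence read. EC50 is the mean of ≥3 experiments. […]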
# [3] = tested on: virulent Type I RH strain of T. gondii that expresses luciferase; assay: In vivo efficacy against acute toxoplasmosis in mice; parameters: species or system Toxoplasma gondii; conditions: 5 mg/kg orally for 5 days; for luminescence from infection: at day 13 / prior to euthanasia; for survival of infected mice: CF-1 mice, 4 per group
# [4] = tested on: P. falciparum Dd2 strain with I22L substitution in cytochrome b; assay: P. falciparum I22L strain proliferation assay; format: cell-based, Plasmodium falciparum
# Procedure, shortened: as §1
# [5] = rats, orally at 5 mk/kg; cited from earlier work
# Plasmodium = conditions: single dose of 1 mg/kg; cited from earlier work
# N. caninum = conditions: 10mg/kg dose; cited from earlier work
# [6] = cited from earlier work
smiles,measurement,setting,value
COc1ccc2c(=O)c(-c3ccc(Oc4ccc(OC(F)(F)F)cc4)cc3)c(C)[nH]c2c1 [Compound 2B],resistance caused by T222P substitution in T. gondii,[1],causes resistance
same,activity against human cyt bc1,human cyt bc1,do not inhibit
same,activity against yeast (S. cerevisiae) cyt bc1,S. cerevisiae cyt bc1,do not inhibit
"CCCCCCCCCCCc1c(C)[nH]c2cc(OC)ccc2c1=O [Compound 2C, 7-methoxy-2-methyl-3-undecylquinolin-4(1H)-one]",EC50,[2],0.37 nM
same,EC50,Dd2 P. falciparum strain,1.8 nM
"O=C1C(O)=C([C@H]2CC[C@H](c3ccc(Cl)cc3)CC2)C(=O)c2ccccc21 [ATV, Atovaquone, reference compound]",T. gondii DNA in brain (quantitative real-time PCR),[3],developed both systemic and brain infection
same,T. gondii DNA in spleen (quantitative real-time PCR),[3],developed both systemic and brain infection
same,luminescence from infection,[3],detectable in the 2 surviving mice
same,activity against human cyt bc1,human cyt bc1,has activity
COc1cc2[nH]c(C)c(-c3ccc(Oc4ccc(OC(F)(F)F)cc4)cc3)c(=O)c2cc1F [Compound 3B],T. gondii DNA in brain (quantitative real-time PCR),[3],evidence of brain infection by PCR that was similar to controls
same,luminescence from infection,[3],3 of 4 mice did not have luminescence
same,T. gondii DNA in brain (quantitative real-time PCR),[3]; listed as ELQ-316,had T. gondii infection in brain tissue
same,T. gondii DNA in spleen (quantitative real-time PCR),[3]; listed as ELQ-316,not detected above the limits of detection in the spleen of 3 of 4 mice
same,resistance caused by T222P substitution in T. gondii,[1],causes resistance
same,activity against human cyt bc1,human cyt bc1,do not inhibit
same,activity against yeast (S. cerevisiae) cyt bc1,S. cerevisiae cyt bc1,do not inhibit
COc1cc2[nH]c(C)c(-c3ccc(Oc4ccc(OC(F)(F)F)cc4)cc3)c(=O)c2cc1Cl [Compound 4B],resistance caused by I22L substitution in P. falciparum,[4],causes resistance
same,resistance caused by T222P substitution in T. gondii,[1],causes resistance
same,activity against human cyt bc1,human cyt bc1,do not inhibit
same,activity against yeast (S. cerevisiae) cyt bc1,S. cerevisiae cyt bc1,do not inhibit
Cc1[nH]c2ccccc2c(=O)c1-c1ccc(Oc2ccc(OC(F)(F)F)cc2)cc1 [Compound 1B],activity against human cyt bc1,human cyt bc1,has activity
same,activity against yeast (S. cerevisiae) cyt bc1,S. cerevisiae cyt bc1,has activity
Cc1[nH]c2cc(F)cc(F)c2c(=O)c1-c1ccc(Oc2ccc(OC(F)(F)F)cc2)cc1 [Compound 8B],T. gondii DNA in brain (quantitative real-time PCR),[3],not detected
same,T. gondii DNA in spleen (quantitative real-time PCR),[3],not detected
same,survival of infected mice,[3],survived until day 32; also recorded: all mice survived
same,survival of infected mice,[3]; listed as ELQ-400,alive at the completion of the experiment
same,T. gondii DNA in brain (quantitative real-time PCR),[3]; listed as ELQ-400,did not have infection detectable by PCR
same,T. gondii DNA in spleen (quantitative real-time PCR),[3]; listed as ELQ-400,none of the mice
same,maximum concentration,[5],71.2 ng/mL
same,efficacy in a mouse model of malaria,Plasmodium,curative
same,efficacy against N. caninum infection,N. caninum,effective in reducing infection
same,activity against human cyt bc1,human cyt bc1,has activity
same,site of inhibition in S. cerevisiae cyt b,S. cerevisiae cyt bc1,inhibit both the Qo and Qi site
same,toxicity in general cell assays and in vivo efficacy studies,[6],toxicity was not observed

# Reference: PMC6884402 (ACS infectious diseases, 2018)
